The source of these data is ChEMBL document CHEMBL3112554, “Discovery of simplified N²-substituted pyrazolo[3,4-d]pyrimidine derivatives as novel adenosine receptor antagonists: efficient synthetic approaches, biological evaluations and molecular docking studies” (Bioorg Med Chem, 2014).

For assay [1], the species on record is Homo sapiens. Nature of the assay: Selectivity ratio of Ki for human adenosine A2A receptor to Ki for human adenosine A3 receptor. In outline: (§1)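 Ratios of Ki values from displacement assays in CHO cells (3 h, room temperature). The hA1 Ki ([3H]CCPA) or the hA2A Ki ([3H]NECA) was divided by the hA3 Ki ([3H]HEMADO). Each Ki is a geometric mean of n = 3–6.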

In assay [2] the target is T1, Adenosine receptor A3 (Homo sapiens, UniProt P0DMS8).
T1 sequence (P0DMS8 whole entry): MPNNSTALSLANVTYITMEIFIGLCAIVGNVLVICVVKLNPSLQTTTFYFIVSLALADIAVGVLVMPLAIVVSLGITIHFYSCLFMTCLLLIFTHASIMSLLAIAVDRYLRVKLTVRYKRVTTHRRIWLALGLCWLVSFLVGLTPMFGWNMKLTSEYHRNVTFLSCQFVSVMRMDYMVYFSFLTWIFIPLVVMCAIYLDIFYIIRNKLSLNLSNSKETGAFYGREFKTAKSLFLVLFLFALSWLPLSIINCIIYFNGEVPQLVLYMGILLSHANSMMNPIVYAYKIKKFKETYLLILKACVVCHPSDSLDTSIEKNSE
Nature of the assay: Displacement of [3H]-HEMADO from human adenosine A3 receptor expressed in CHO cells after 3 hrs by topcount scintillation counting analysis. It is filed as cell-based. In outline:
(§2)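 Radioligand binding to membranes from CHO cells expressing the human receptor, run for 3 h at room temperature. Radioligands were [3H]CCPA for hA1, [3H]NECA for hA2A and [3H]HEMADO for hA3. Nonspecific binding was defined with 1 mM theophylline (hA1) or 100 µM R-PIA (hA2A, hA3). Bound ligand was separated by GF/B filtration and counted. Ki came from nonlinear fitting of competition curves using Cheng-Prusoff, as geometric means of n = 3–6 with 95% CI.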
(In general: Loss of bound radioactivity is the signal in a displacement assay; it reports binding, not function.)

Assay [3] has as its target T2, Adenosine receptor A2b (Homo sapiens, UniProt P29275).
T2 sequence (P29275 whole entry): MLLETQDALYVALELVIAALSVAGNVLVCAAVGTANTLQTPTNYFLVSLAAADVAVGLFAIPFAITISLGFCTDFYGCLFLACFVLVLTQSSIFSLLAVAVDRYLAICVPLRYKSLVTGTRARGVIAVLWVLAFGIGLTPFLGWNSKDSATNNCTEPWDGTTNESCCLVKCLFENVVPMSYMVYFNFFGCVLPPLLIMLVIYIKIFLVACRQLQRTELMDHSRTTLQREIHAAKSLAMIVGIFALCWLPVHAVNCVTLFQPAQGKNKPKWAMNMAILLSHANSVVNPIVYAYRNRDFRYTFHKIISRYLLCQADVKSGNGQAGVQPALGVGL
Nature of the assay: Antagonist activity at human adenosine A2B receptor expressed in CHO cells assessed as inhibition of NECA-induced adenylyl cyclase activity after 20 mins in presence of [alpha-32P]ATP. It is filed as functional, cell-based. In outline: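 Membranes from CHO cells transfected with the human A2B receptor were incubated for 20 min with 100 nM NECA, 150,000 cpm [α-32P]ATP and test compound at several concentrations. The incubation mixture contained no EGTA and no NaCl. Ki was derived from concentration-dependent inhibition of NECA-stimulated adenylyl cyclase activity (n = 3–6).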

In assay [4] the target is Adenosine receptor A2a (Homo sapiens, UniProt P29274). Kind of assay: Displacement of [3H]-NECA from human adenosine A2A receptor expressed in CHO cells after 3 hrs by topcount scintillation counting analysis. It is filed as cell-based. In outline: as §2
Adenosine receptor A2a, sequence (P29274 whole entry): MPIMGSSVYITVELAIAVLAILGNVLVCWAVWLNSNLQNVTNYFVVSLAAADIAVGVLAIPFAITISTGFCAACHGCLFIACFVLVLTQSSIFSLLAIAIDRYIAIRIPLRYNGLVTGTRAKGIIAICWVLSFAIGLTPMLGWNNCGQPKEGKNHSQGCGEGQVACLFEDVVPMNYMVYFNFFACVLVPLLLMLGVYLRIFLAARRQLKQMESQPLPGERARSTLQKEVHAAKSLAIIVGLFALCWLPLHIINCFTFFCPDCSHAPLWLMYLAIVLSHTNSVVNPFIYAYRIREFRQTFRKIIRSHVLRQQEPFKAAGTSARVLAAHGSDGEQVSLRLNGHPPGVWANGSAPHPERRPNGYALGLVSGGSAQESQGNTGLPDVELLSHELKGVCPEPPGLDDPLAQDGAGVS
The target of assay [5] is T3, Adenosine receptor A1 (Homo sapiens, UniProt P30542).
T3 sequence (P30542 whole entry): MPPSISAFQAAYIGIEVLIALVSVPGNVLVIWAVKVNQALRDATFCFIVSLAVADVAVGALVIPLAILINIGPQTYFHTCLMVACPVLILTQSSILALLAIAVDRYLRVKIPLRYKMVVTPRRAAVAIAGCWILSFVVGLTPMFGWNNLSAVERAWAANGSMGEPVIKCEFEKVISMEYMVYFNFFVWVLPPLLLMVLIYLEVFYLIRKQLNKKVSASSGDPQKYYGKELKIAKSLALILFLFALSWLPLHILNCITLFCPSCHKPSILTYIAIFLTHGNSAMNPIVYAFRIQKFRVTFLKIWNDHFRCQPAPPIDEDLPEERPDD
Nature of the assay: Displacement of [3H]-CCPA from human adenosine A1 receptor expressed in CHO cells after 3 hrs by topcount scintillation counting analysis. It is filed as cell-based. In outline: as §2

The target in assay [6] is Adenosine receptors; A1 & A3 (Homo sapiens) (UniProt P30542+P0DMS8). Nature of the assay: Selectivity ratio of Ki for human adenosine A1 receptor to Ki for human adenosine A3 receptor. The procedure, abridged:
as §1

As a reminder, the Ki is the dissociation constant of the complex between target and ligand, obtained from inhibition or displacement. On to `Nc1nc(Cl)c2cn(CCc3ccccc3)nc2n1`, for which, in assay [1], the Ratio Ki is above 0.03. The inhibitory constant (Ki) in assay [2] was above 100 µM; in assay [3], above 20 µM; in assay [4], 3.7 µM; in assay [5] it was 4.3 µM.

`CC(C)(C)Cn1cc2c(Cl)nc(N(C(=O)c3ccccc3)C(=O)c3ccccc3)nc2n1`: the Ratio Ki in assay [6] and in assay [1] was above 15.3 in each case. Moreover, the Ki in assay [2] is 6.5 µM; in assay [3] it was above 20 µM; in assay [4] it was above 100 µM; in assay [5] it was above 100 µM.

As for `CC(C)n1cc2c(Cl)nc(NC(=O)c3ccccc3)nc2n1`, the Ratio Ki in assay [6] turned out to be 1.5; in assay [1] it was 0.3. Besides, the Ki was 12.8 µM in assay [2], above 20 µM in assay [3], 4.6 µM in assay [4] and 19.6 µM in assay [5].

As to `O=C(Cc1ccccc1)Nc1nc(Cl)c2cn(CCc3ccccc3)nc2n1`, the Ratio Ki in assay [6] came out at 0.5; in assay [1], 0.7. Further, the Ki in assay [2] is 11.4 µM; in assay [3], above 20 µM; in assay [4], 8.6 µM; in assay [5], 6.5 µM.

For the compound `Cc1ccc(C(=O)Nc2nc(Cl)c3cn(C)nc3n2)cc1`, the Ratio Ki in assay [6] was above 7.4; in assay [1], 0.8. Further, the Ki in assay [2] was 13.5 µM; in assay [3] it was above 20 µM; in assay [4], 12 µM; in assay [5] it was above 100 µM.

With `Cc1ccc(C(=O)Nc2nc(Cl)c3cn(CC(C)(C)C)nc3n2)cc1`, the Ratio Ki in assay [6] stood at 2.2; in assay [1], 0.4. Also, the Ki is 5 µM in assay [2], above 10 µM in assay [3], 2.1 µM in assay [4] and 11.1 µM in assay [5].

As to `Cn1cc2c(Cl)nc(NC(=O)c3ccc(C(F)(F)F)cc3)nc2n1`, the Ratio Ki in assay [6] is above 2.9; in assay [1], 0.7. Further, the Ki in assay [2] is 33.5 µM; in assay [3], above 20 µM; in assay [4], 25.6 µM; in assay [5] it was above 100 µM.

As to `O=C(Nc1nc(Cl)c2cn(CCc3ccccc3)nc2n1)c1ccccc1`, the results for the Ratio Ki in assay [6] and in assay [1] were 0.4 and 0.3, respectively. The Ki in assay [2] is 8.6 µM; in assay [3] it was above 20 µM; in assay [4], 3.1 µM; in assay [5], 3.8 µM.

Regarding `Cn1cc2c(Cl)nc(N(C(=O)c3ccccc3)C(=O)c3ccccc3)nc2n1`, the Ratio Ki was above 8.4 in assay [6] and 2.4 in assay [1]. Moreover, the Ki is 7.1 µM in assay [2], above 20 µM in assay [3], 17.5 µM in assay [4] and above 60 µM in assay [5].

As for `CC(C)(C)Cn1cc2c(Cl)nc(N)nc2n1`, the Ratio Ki in assay [1] is above 0.6. Further, the Ki in assay [2] was above 60 µM; in assay [3], above 10 µM; in assay [4], 4.1 µM; in assay [5] it was 12 µM.

As to `CCOC(=O)c1nc(NC(=O)c2ccc(C(F)(F)F)cc2)nc2nn(CC(C)(C)C)cc12`, the Ratio Ki in assay [6] and in assay [1] was above 77 throughout. Besides, the Ki in assay [2] was 1.3 µM; in assay [3] it was above 20 µM; in assay [4], above 100 µM; in assay [5], above 100 µM.

Turning to `Cn1cc2c(Cl)nc(N)nc2n1`, the Ratio Ki in assay [1] was above 0.09. Further, the Ki is above 100 µM in assay [2], above 20 µM in assay [3], 9.1 µM in assay [4] and 29.7 µM in assay [5].

Take `CC(C)(C)Cn1cc2c(Cl)nc(NC(=O)Cc3ccccc3)nc2n1`: the Ratio Ki in assay [6] is 2.9; in assay [1], 2.1. The Ki in assay [2] is 10.9 µM; in assay [3] it was above 20 µM; in assay [4], 23.6 µM; in assay [5] it was 31.9 µM.

For the compound `CC(C)n1cc2c(Cl)nc(N)nc2n1`, the Ratio Ki in assay [1] was 0.03. For the same compound, the inhibition constant Ki in assay [2] was above 100 µM; in assay [3] it was above 10 µM; in assay [4], 3.3 µM; in assay [5], 9 µM.

As to `O=C(c1ccccc1)N(C(=O)c1ccccc1)c1nc(Cl)c2cn(CCc3ccccc3)nc2n1`, the Ratio Ki is above 34.5 in assay [6] and 2 in assay [1]. Also, the Ki in assay [2] is 2.9 µM; in assay [3] it was above 20 µM; in assay [4] it was 5.4 µM; in assay [5] it was above 100 µM.

In the case of `Cn1cc2c(Cl)nc(NC(=O)Cc3ccccc3)nc2n1`, the Ratio Ki in assay [6] is 2.4; in assay [1], 4.5. In addition, the Ki in assay [2] was 6.6 µM; in assay [3], above 20 µM; in assay [4], 29.9 µM; in assay [5] it was 16.3 µM.

On to `Cc1ccc(C(=O)Nc2nc(Cl)c3cn(CCc4ccccc4)nc3n2)cc1`, for which the Ratio Ki came to 7.2 in assay [6] and 6.6 in assay [1]. The Ki was 1.5 µM in assay [2], above 20 µM in assay [3], 9.9 µM in assay [4] and 10.8 µM in assay [5].

As to `CCOC(=O)c1nc(NC(=O)c2ccc(C)cc2)nc2nn(CC(C)(C)C)cc12`, the Ratio Ki in assay [6] and in assay [1] was above 111 in each case. Moreover, the Ki was 0.9 µM in assay [2], above 20 µM in assay [3], above 100 µM in assay [4] and above 100 µM in assay [5].

`O=C(Nc1nc(Cl)c2cn(CCc3ccccc3)nc2n1)c1ccc(C(F)(F)F)cc1`: the results for the Ratio Ki in assay [6] and in assay [1] were above 21.4 and 5.8, respectively. For the same compound, the Ki in assay [2] is 2.8 µM; in assay [3] it was above 20 µM; in assay [4], 16.4 µM; in assay [5], above 60 µM.

For `Cn1cc2c(Cl)nc(NC(=O)c3ccc(F)cc3)nc2n1`, the Ratio Ki in assay [6] was above 3.1; in assay [1], 0.6. The Ki in assay [2] was 31.9 µM; in assay [3], above 20 µM; in assay [4], 20.5 µM; in assay [5], above 100 µM.

With `CC(C)(C)Cn1cc2c(Cl)nc(NC(=O)c3ccc(F)cc3)nc2n1`, the results for the Ratio Ki in assay [6] and in assay [1] were 2.7 and 0.3, respectively. In addition, the Ki is 5.9 µM in assay [2], above 10 µM in assay [3], 2.2 µM in assay [4] and 16.5 µM in assay [5].

`CC(C)(C)Cn1cc2c(Cl)nc(NC(=O)c3ccc(C(F)(F)F)cc3)nc2n1`: the Ratio Ki in assay [6] and in assay [1] was above 15 in each case. Besides, the Ki in assay [2] is 6.6 µM; in assay [3], above 20 µM; in assay [4] it was above 100 µM; in assay [5], above 100 µM.

For the compound `CC(C)(C)Cn1cc2c(Cl)nc(NC(=O)c3ccccc3)nc2n1`, the Ratio Ki in assay [6] was 0.3; in assay [1], 0.1. In addition, the Ki in assay [2] was 30.3 µM; in assay [3], at least 10 µM; in assay [4], 3.5 µM; in assay [5], 11 µM.

`CC(C)n1cc2c(Cl)nc(NC(=O)Cc3ccccc3)nc2n1`: the Ratio Ki in assay [6] was determined as 0.07; in assay [1] it was 0.17. For the same compound, the Ki was 27.1 µM in assay [2], above 10 µM in assay [3], 4.7 µM in assay [4] and 1.9 µM in assay [5].

Take `Cn1cc2c(Cl)nc(NC(=O)c3ccccc3)nc2n1`: the results for the Ratio Ki in assay [6] and in assay [1] were above 4.2 and 1, respectively. Moreover, the Ki in assay [2] was 23.6 µM; in assay [3], above 20 µM; in assay [4] it was 24.2 µM; in assay [5], above 100 µM.

On to `CC(C)n1cc2c(Cl)nc(NC(=O)c3ccc(C(F)(F)F)cc3)nc2n1`, for which the Ratio Ki in assay [6] was 1.3; in assay [1], 0.2. Further, the Ki is 10.3 µM in assay [2], above 20 µM in assay [3], 2.7 µM in assay [4] and 13.8 µM in assay [5].
